For orientation: IC50 means the concentration at which inhibition is half-maximal. The term clearance denotes a measure of how efficiently the substance is removed, as volume per time. Usually half-life stands for the time needed for the level to fall by half in the phase considered. The term bioavailability denotes dose-corrected exposure relative to a reference, in per cent. The AUC is concentration integrated over time.

The target in data set [1] is T1, Cytochrome P450 3A4 (Homo sapiens, UniProt P08684). Put plainly: Inhibition of CYP3A4 in human liver microsomes using nifedipine as substrate preincubated for 7 mins followed by NADPH addition and measured by LC-MS/MS analysis. Format: ADME. (Liver microsomes are vesicles of endoplasmic reticulum, rich in cytochrome P450 enzymes.)
Data set [2] can be described thus: Clearance in rat at 1 mg/kg, iv by LC-MS/MS analysis. Format: ADME, organism-based. The conditions noted are these: in vivo.
A short description of data set [3]: Volume of distribution at steady state in rat at 1 mg/kg, iv by LC-MS/MS analysis. It counts as ADME, organism-based. Particulars: in vivo, read-out: Vdss.
The target of data set [4] is Cytochrome P450 2C19 (Homo sapiens, UniProt P33261). In words: Inhibition of CYP2C19 in human liver microsomes using mephenytoin as substrate preincubated for 10 mins followed by NADPH addition and measured by LC-MS/MS analysis. It counts as ADME.
Data set [5] in a line: Half life in rat at 1 mg/kg, iv by LC-MS/MS analysis. It counts as ADME, organism-based. The conditions noted are these: in vivo.
Data set [6] is described as follows: Oral bioavailability in rat at 5 mg/kg by LC-MS/MS analysis. Format: ADME, organism-based. The conditions noted are these: in vivo.
Data set [7] addresses T1, Cytochrome P450 3A4. Put plainly: Inhibition of CYP3A4 in human liver microsomes using midazolam as substrate preincubated for 7 mins followed by NADPH addition and measured by LC-MS/MS analysis. Format: ADME.
The target in data set [8] is T1, Cytochrome P450 3A4. In words: Inhibition of CYP3A4 in human liver microsomes using atorvastatin as substrate preincubated for 7 mins followed by NADPH addition and measured by LC-MS/MS analysis. Format: ADME.
For data set [9], the target named is Cytochrome P450 2C9 (Homo sapiens, UniProt P11712). In words: Inhibition of CYP2C9 in human liver microsomes using diclofenac as substrate preincubated for 10 mins followed by NADPH addition and measured by LC-MS/MS analysis. It counts as ADME.
Data set [10] is described as follows: AUC in rat at 5 mg/kg, po by LC-MS/MS analysis. The conditions noted are these: in vivo. Format: ADME, organism-based.
Data set [11] is described as follows: Blood clearance in rat at 1 mg/kg, iv by LC-MS/MS analysis. Particulars: whole blood. Format: ADME, organism-based. Summed up: (§1)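 Rat and dog received a single i.v. dose of 1 mg/kg in DMSO/20% hydroxypropyl-β-cyclodextrin (10/90), pH adjusted. Clearance was taken from blood or plasma concentration–time profiles.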
Data set [12] in a line: Blood clearance in rat at 1 mg/kg, iv by LC-MS/MS analysis relative to hepatic blood flow. Format: ADME, organism-based. Particulars: in vivo. Summed up: (§2)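 Clearance expressed as a percentage of liver blood flow: compound blood or plasma clearance after i.v. dosing divided by the hepatic blood flow of that species.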
Data set [13] is described as follows: Plasma clearance in cynomolgus monkey at 1 mg/kg, iv by LC-MS/MS analysis. Format: ADME, organism-based, Macaca fascicularis.
The nature of data set [14]: Blood clearance in Beagle dog at 1 mg/kg, iv by LC-MS/MS analysis. It counts as ADME, organism-based, Canis lupus familiaris. The conditions noted are these: whole blood. Summed up:
as §1

A short description of data set [15]: Plasma clearance in cynomolgus monkey at 1 mg/kg, iv by LC-MS/MS analysis relative to hepatic blood flow. Particulars: in vivo. It counts as ADME, organism-based, Macaca fascicularis. A digest of the protocol: as §2
Data set [16] can be described thus: Blood clearance in Beagle dog at 1 mg/kg, iv by LC-MS/MS analysis relative to hepatic blood flow. It counts as ADME, organism-based, Canis lupus familiaris. Particulars: in vivo. A digest of the protocol:
as §2

Data set [17] in a line: Half life in human hepatocytes at 0.5 uM by LC-MS/MS analysis. It counts as ADME, cell-based, Hepatocyte. Summed up:
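Cryopreserved human hepatocytes were incubated with compound for up to 2 h, and metabolic turnover was followed to estimate half-life.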

Data set [18] concerns Hepatitis C virus. In words: Antiviral activity against HCV genotype1 infected in human assessed as reduction in plasma viral RNA level at 420 mg, po administered as single dose. It counts as functional, Hepacivirus hominis, genotype 1.
Data set [19] is described as follows: Plasma clearance in CD1 mouse at 1 mg/kg, iv by LC-MS/MS analysis relative to hepatic blood flow. It counts as ADME, organism-based. The conditions noted are these: in vivo. Summed up:
as §2

A short description of data set [20]: Half life in human assessed as 5-cyclopropyl-2-(4-fluorophenyl)-N-methyl-6-(methylsulfonamido)benzofuran-3-carboxamide level. It counts as ADME.
In data set [21] the target is T2, Cytochrome P450 1A2 (Homo sapiens, UniProt P05177).
T2 sequence (P05177 whole entry): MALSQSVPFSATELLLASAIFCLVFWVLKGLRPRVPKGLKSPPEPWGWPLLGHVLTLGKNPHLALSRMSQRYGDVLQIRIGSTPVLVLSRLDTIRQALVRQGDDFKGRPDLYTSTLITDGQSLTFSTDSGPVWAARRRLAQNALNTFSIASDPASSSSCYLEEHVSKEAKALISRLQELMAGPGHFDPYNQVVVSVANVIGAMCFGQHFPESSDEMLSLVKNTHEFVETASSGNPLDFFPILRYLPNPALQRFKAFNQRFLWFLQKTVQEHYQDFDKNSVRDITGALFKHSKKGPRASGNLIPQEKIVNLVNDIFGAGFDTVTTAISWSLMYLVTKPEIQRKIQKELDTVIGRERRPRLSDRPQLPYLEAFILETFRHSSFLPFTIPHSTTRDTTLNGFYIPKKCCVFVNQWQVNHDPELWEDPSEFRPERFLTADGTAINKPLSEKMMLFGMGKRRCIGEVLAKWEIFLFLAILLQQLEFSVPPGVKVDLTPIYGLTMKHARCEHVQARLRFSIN
In words: Inhibition of CYP1A2 in human liver microsomes at 0.033 to 33 uM using phenacetin as substrate preincubated for 10 mins followed by NADPH addition and measured by LC-MS/MS analysis. It counts as ADME.

A short description of data set [22]: Blood clearance in CD1 mouse at 1 mg/kg, iv by LC-MS/MS analysis. The conditions noted are these: whole blood. It counts as ADME, organism-based.
The target in data set [23] is Cytochrome P450 2D6 (Homo sapiens, UniProt P10635). Put plainly: Inhibition of CYP2D6 in human liver microsomes at 0.033 to 33 uM using bufuralol as substrate preincubated for 10 mins followed by NADPH addition and measured by LC-MS/MS analysis. Format: ADME.
Data set [24] in a line: Blood clearance in CD1 mouse at 1 mg/kg, iv by LC-MS/MS analysis relative to hepatic blood flow. Format: ADME, organism-based. Particulars: in vivo. Summed up:
as §2

In data set [25] the target is Voltage-gated inwardly rectifying potassium channel KCNH2 (Homo sapiens, UniProt Q12809). In words: Inhibition of human ERG by patch clamp electrophysiology method. Summed up:
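hERG activity was measured by patch-clamp electrophysiology as the reduction in channel current caused by the compound, giving an IC50.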
A general note: The patch-clamp technique gives a direct electrical read-out from membranes.

Data set [26] can be described thus: Blood clearance in cynomolgus monkey at 1 mg/kg, iv by LC-MS/MS analysis relative to hepatic blood flow. It counts as ADME, organism-based, Macaca fascicularis. The conditions noted are these: in vivo. Summed up:
as §2

Data set [27] is described as follows: Half life in rat hepatocytes at 0.5 uM by LC-MS/MS analysis. Format: ADME, cell-based, Hepatocyte.

T1 sequence (P08684 whole entry): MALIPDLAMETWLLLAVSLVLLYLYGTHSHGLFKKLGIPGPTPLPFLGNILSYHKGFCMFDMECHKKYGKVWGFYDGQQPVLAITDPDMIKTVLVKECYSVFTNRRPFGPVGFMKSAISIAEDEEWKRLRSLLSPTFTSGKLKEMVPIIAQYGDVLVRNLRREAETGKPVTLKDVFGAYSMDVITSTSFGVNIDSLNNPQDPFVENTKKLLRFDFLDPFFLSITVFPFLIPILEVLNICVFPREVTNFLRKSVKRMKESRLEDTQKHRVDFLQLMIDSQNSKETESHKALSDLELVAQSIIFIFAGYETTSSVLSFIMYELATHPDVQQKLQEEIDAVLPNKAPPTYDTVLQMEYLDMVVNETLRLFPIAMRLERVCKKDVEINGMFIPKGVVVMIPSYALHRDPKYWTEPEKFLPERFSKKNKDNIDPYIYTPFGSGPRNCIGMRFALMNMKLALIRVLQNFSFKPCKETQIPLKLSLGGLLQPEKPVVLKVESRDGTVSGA
Chain of Cytochrome P450 2C9 (P11712 whole entry): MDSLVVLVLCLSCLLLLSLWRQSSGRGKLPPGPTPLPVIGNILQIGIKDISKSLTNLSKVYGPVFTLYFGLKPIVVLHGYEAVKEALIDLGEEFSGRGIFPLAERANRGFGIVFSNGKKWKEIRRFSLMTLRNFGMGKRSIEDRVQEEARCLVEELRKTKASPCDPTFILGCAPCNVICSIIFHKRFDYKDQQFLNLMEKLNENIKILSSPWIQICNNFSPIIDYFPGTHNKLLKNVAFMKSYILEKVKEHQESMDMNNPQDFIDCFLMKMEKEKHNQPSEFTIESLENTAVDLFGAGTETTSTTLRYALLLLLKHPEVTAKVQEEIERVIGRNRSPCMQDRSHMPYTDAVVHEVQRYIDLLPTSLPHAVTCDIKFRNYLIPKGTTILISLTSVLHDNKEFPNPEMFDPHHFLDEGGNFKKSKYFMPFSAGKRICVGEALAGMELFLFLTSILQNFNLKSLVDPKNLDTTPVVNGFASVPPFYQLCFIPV
Chain of Cytochrome P450 2C19 (P33261 whole entry): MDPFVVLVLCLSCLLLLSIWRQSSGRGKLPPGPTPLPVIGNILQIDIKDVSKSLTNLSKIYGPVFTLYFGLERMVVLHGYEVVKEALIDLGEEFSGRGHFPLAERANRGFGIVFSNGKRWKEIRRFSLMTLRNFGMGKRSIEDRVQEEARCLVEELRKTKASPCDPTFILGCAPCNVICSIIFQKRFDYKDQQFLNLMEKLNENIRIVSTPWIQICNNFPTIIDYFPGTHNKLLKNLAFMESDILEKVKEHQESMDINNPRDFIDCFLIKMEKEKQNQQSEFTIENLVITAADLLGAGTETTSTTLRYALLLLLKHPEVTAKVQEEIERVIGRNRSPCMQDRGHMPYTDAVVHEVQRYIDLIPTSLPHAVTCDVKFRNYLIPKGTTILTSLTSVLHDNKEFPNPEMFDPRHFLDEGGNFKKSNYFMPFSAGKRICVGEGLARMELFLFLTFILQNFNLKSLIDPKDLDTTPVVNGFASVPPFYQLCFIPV
Chain of Voltage-gated inwardly rectifying potassium channel KCNH2 (Q12809 whole entry): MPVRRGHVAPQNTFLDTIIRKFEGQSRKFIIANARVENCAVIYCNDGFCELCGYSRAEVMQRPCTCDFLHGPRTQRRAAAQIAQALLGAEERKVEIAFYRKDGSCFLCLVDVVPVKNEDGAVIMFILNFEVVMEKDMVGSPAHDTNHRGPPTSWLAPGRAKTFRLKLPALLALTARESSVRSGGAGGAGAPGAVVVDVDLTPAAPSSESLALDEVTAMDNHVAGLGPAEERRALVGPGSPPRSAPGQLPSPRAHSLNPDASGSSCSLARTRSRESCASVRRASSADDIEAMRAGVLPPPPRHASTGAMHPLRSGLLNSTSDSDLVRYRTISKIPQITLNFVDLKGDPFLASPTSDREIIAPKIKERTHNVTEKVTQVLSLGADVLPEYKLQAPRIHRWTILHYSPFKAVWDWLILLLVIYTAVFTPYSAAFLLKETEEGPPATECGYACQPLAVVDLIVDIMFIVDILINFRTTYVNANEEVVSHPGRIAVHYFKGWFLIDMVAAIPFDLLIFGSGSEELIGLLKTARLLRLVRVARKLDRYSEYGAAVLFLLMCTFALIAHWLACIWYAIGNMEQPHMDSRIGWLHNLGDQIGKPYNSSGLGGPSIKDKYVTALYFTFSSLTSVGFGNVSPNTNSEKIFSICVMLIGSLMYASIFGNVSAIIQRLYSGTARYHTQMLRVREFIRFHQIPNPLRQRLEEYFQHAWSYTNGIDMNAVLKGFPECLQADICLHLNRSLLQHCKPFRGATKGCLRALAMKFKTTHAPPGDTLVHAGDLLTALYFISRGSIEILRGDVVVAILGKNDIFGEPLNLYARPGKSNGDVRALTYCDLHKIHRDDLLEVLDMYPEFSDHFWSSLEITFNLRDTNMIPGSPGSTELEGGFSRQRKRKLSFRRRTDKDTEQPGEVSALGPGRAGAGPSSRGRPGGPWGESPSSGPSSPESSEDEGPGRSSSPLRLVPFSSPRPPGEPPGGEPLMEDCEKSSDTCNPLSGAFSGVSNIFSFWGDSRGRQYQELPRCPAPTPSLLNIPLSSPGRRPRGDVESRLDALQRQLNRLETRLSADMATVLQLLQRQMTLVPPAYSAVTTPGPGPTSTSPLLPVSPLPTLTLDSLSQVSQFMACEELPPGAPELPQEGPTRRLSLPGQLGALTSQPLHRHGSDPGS
Chain of Cytochrome P450 2D6 (P10635 whole entry): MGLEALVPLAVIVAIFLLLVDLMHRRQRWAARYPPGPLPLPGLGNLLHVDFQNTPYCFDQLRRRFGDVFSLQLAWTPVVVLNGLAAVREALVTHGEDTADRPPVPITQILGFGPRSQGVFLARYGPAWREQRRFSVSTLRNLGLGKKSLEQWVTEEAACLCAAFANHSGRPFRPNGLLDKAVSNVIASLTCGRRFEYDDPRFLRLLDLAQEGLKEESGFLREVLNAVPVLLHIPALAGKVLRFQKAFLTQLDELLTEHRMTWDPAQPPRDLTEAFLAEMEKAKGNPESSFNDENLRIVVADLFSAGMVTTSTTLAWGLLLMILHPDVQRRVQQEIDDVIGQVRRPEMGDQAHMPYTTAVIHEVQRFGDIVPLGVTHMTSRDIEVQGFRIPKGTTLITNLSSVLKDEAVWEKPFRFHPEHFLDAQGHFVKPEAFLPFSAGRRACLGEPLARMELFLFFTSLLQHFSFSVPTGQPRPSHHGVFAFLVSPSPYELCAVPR

Regarding `CNC(=O)c1c(-c2ccc(F)cc2)oc2cc(-n3ncnc3-c3ccc(B(O)O)c(F)c3)c(C3CC3)cc12`, the half-maximal inhibitory concentration (IC50) was more than 33 µM in [1]; 1.2 µM in data set [4]; more than 33 µM in data set [7]; 8.9 µM in data set [8]; 2.7 µM in [9]. Moreover, the clearance in data set [2] is 4.5 mL/min/kg. Further, the Vd in data set [3] was found to be 0.9 L/kg. In addition, in data set [5], the half-life is 2.6 h. Moreover, the bioavailability in data set [6] was determined as 40%. In addition, the AUC in data set [10] worked out at 7600 ng·h/mL.
Molecule `CNC(=O)c1c(-c2ccc(F)cc2)oc2cc(N(Cc3ccc(B(O)O)cc3C(F)(F)F)S(C)(=O)=O)c(C3CC3)cc12` returned a clearance in data set [2] of 3.5 mL/min/kg.
`CNC(=O)c1c(-c2ccc(F)cc2)oc2cc(-n3nccc3-c3ccc(B(O)O)c(F)c3)c(C3CC3)cc12`: the IC50 is more than 33 µM in [1]; 23 µM in [4]; more than 33 µM in data set [7]; 2 µM in [8]; 1.5 µM in data set [9]. Also, in data set [2], the clearance turned out to be 5.4 mL/min/kg. Also, the Vd in [3] came out at 1.3 L/kg. In data set [5], this molecule gave a half-life of 3.4 h. In data set [6], the bioavailability was found to be 64%. Further, the AUC in data set [10] came out at 10000 ng·h/mL.
Consider `CNC(=O)c1c(-c2ccc(F)cc2)oc2cc(N(Cc3ccc(B(O)O)c(F)c3)S(C)(=O)=O)c(C3CC3)cc12`, for which the IC50 in [1] is 28 µM; in [4], 18 µM; in [7] it was more than 33 µM; in data set [8], 7.1 µM; in data set [9], 4.9 µM. Also, the clearance came to 29 mL/min/kg in data set [11], 29 mL/min/kg in data set [2], 48 mL/min/kg in data set [13] and 11 mL/min/kg in [14]. In addition, the Vd in data set [3] was found to be 1.4 L/kg. Also, the CL in data set [12] was 37%; in data set [15], 100%; in data set [16], 19%; in data set [19] it was 1.1%. The half-life in data set [5] was 1 h. The bioavailability in data set [6] was determined as 23%. Besides, in [17], the half-life at 0.5 µM is 1 h. For the same molecule, in [18], the Activity came out at 1.33 log10IU/ml. Further, in data set [10], the area under the curve (AUC) was determined as 700 ng·h/mL. In data set [20], the t1/2 came out at 45 h.
As for `CNC(=O)c1c(-c2ccc(F)cc2)oc2cc(N3C(=O)OC[C@@H]3c3ccc(B(O)O)c(F)c3)c(C3CC3)cc12`, the clearance in [2] was determined as 22 mL/min/kg. Besides, the Vd in data set [3] stood at 1.3 L/kg. The molecule also had a half-life in data set [5] of 1.2 h. Also, in data set [6], the bioavailability was found to be 8%. Further, the area under the curve (AUC) in data set [10] turned out to be 280 ng·h/mL.
As for `CNC(=O)c1c(-c2ccc(F)cc2)oc2cc(N(c3cc(Cl)c4c(c3)COB4O)S(C)(=O)=O)c(C3CC3)cc12`, the 50% inhibitory concentration (IC50) is more than 33 µM in [1]; more than 33 µM in data set [4]; more than 33 µM in data set [7]; 16 µM in data set [25]; more than 33 µM in data set [8]; 22 µM in data set [9]. In addition, the “inhibition (INH)” value in data set [21] and in data set [23] was “Active” each time. Also, the clearance in data set [22] is 0.7 mL/min/kg. The Vd in data set [3] came out at 0.9 L/kg. The CL in [12] is 8.9%; in [16] it was 2.1%; in [24], 0.6%; in [26], 13%. The molecule also showed a half-life in data set [5] of 2.8 h. In [10], this molecule came in with an AUC of 5400 ng·h/mL.
As to `CNC(=O)c1c(-c2ccc(F)cc2)oc2cc(N(c3ccc(B(O)O)c(Cl)c3)S(C)(=O)=O)c(C3CC3)cc12`, the IC50 in data set [1] was 8.1 µM; in data set [4], 7.4 µM; in [7] it was more than 33 µM; in [25] it was 1.6 µM; in data set [8], 4.2 µM; in [9] it was 2.6 µM. The molecule further registered a clearance in data set [2] of 5.1 mL/min/kg. Further, the Vd in [3] worked out at 1.1 L/kg. The same molecule had a half-life in data set [5] of 3.7 h. This molecule returned a bioavailability in data set [6] of 27%. In data set [10], the area under the curve (AUC) was determined as 4800 ng·h/mL.
Turning to `CNC(=O)c1c(-c2ccc(F)cc2)oc2cc(N(C3CCc4c(B(O)O)cccc43)S(C)(=O)=O)c(C3CC3)cc12` (stereo not given), in [2], the clearance came out at 69 mL/min/kg. For the same molecule, the Vd in data set [3] is 3.5 L/kg. The molecule further had a half-life in data set [5] of 1.1 h. In data set [27], this molecule gave a half-life at 0.5 µM of 0.75 h. Also, in data set [6], the bioavailability came to 4%. The molecule also yielded a t1/2 in data set [17] (0.5 µM) of less than 0.25 h. In data set [10], this molecule returned an AUC of 40 ng·h/mL.
